The text below walks through data of ChEMBL document CHEMBL2346555, “Efficacious cyclic N-acyl O-amino phenol duocarmycin prodrugs” (J Med Chem, 2013).

Data set [1] is described as follows: Hypoxic cytotoxicity ratio of IC50 for human PC3MM2 cell under aerobic condition to IC50 for human PC3MM2 cells under hypoxic condition. It is filed as functional.
Data set [2] in a line: Cytotoxicity against human PC3MM2 cells assessed as growth inhibition under hypoxic condition after 72 hrs by SRB assay. The data set is classed as functional, cell-based. The conditions noted are these: PC3MM2, 72 h. In short, it runs like this:
(§1)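 Before the assay, A549 and PC3/MM2 cells were adapted for one week under hypoxia (37 °C, 5% CO2, 0.5% O2), subcultured twice; viability was checked by trypan blue. Cells were plated, held 24 h aerobic (37 °C, 5% CO2) or hypoxic, then exposed 72 h to 10 concentrations. SRB read-out per NCI DTP. Growth = [(Ti − Tz)/(C − Tz)] × 100%. IC50 by sigmoidal nonlinear regression, n = 3 independent experiments.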
A general note: Sulforhodamine B stains cellular protein and so reports cell mass.

Data set [3] in a line: Cytotoxicity against human PC3MM2 cells assessed as growth inhibition under aerobic condition after 72 hrs by SRB assay. The data set is classed as functional, cell-based. The note with it: PC3MM2, 72 h. In short, it runs like this:
as §1

For data set [4], the system named is A549. The data set is described as follows: Cytotoxicity against human A549 cells assessed as growth inhibition under hypoxic condition after 72 hrs by SRB assay. The data set is classed as functional, cell-based. The note with it: A549, 72 h. In short, it runs like this: as §1
Data set [5] deals with A549. As to the kind of experiment: Hypoxic cytotoxicity ratio of IC50 for human A549 cell under aerobic condition to IC50 for human A549 cells under hypoxic condition. It is filed as functional.
Data set [6] has as its system A549. The data set is described as follows: Cytotoxicity against human A549 cells assessed as growth inhibition under aerobic condition after 72 hrs by SRB assay. The data set is classed as functional, cell-based. The note with it: A549, 72 h. In short, it runs like this:
as §1

In data set [7] the test system is L1210. As to the kind of experiment: Cytotoxicity against mouse L1210 cells assessed as growth inhibition after 72 hrs by phosphatase assay. The data set is classed as functional, cell-based. In short, it runs like this: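 L1210 mouse leukemia cells were seeded at 30,000 cells/mL in DMEM with 10% FBS and grown 24 h at 37 °C, 5% CO2. DMSO dilutions were then added at six concentrations between 0–100 or 0–1000 nM, in duplicate, for 72 h. Read-out: phosphatase substrate in 0.1 M NaOAc pH 5.5 with 0.1% Triton X-100, 5 min at 37 °C, stopped with NaOH, A405. IC50 is the average of ≥4 determinations.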

For data set [8], the system named is Neurospora discreta. The data set is described as follows: Induction of Neurospora discreta w794 [5-32P]-DNA alkylation assessed as thermal-induced strand cleavage at 1 x 10^-5 M incubated for 2 hrs at 23 degC followed by thermolysis at 100 degC for 30 mins measured after 12 to 24 hrs by PAGE/autoradiographic analysis in presence of L-glutathione.
For data set [9], the system named is Neurospora discreta. As to the kind of experiment: Induction of Neurospora discreta w794 [5-32P]-DNA alkylation assessed as thermal-induced strand cleavage at 1 x 10^-5 M incubated for 2 hrs at 23 degC followed by thermolysis at 100 degC measured after 30 mins by PAGE/autoradiographic analysis in absence of L-glutathione. An outline of the steps:
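Labeled DNA was incubated with agent for 2 h at 23 °C. Unbound agent was removed by EtOH precipitation, then thermolysis for 30 min at 100 °C, 8% denaturing PAGE and autoradiography, with Sanger G, C, A, T lanes as markers. In the glutathione arm, agent at 1 × 10−5 M was first held at 37 °C with 1 M L-glutathione for 12 or 48 h.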

The nature of data set [10]: Fraction unbound in mouse plasma. It is filed as ADME, cell-free.
Data set [11] in a line: Half life in mouse plasma.
Data set [12] has as its system Neurospora discreta. As to the kind of experiment: Induction of Neurospora discreta w794 [5-32P]-DNA alkylation assessed as thermal-induced strand cleavage at 1 x 10^-3 M incubated for 2 hrs at 23 degC followed by thermolysis at 100 degC for 30 mins measured after 12 to 48 hrs by PAGE/autoradiographic analysis in presence of L-glutathione. The note with it: in the assay text read “1 x 10^-5 M” for “1 x 10^-3 M”. An outline of the steps: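 Agent first held with 1 M L-glutathione at 37 °C for 12 or 48 h to cause reductive activation. It was then incubated with 5′-32P-labelled w794 DNA at 23 °C for 2 h, and unbound agent was removed by EtOH precipitation. Thermolysis followed at 100 °C for 30 min, then 8% denaturing PAGE and autoradiography against Sanger sequencing lanes.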

Data set [13] relates to Neurospora discreta. The data set is described as follows: Induction of Neurospora discreta w794 [5-32P]-DNA alkylation assessed as thermal-induced strand cleavage at 1 x 10^-3 M incubated for 2 hrs at 23 degC followed by thermolysis at 100 degC for 30 mins measured after 12 to 24 hrs by PAGE/autoradiographic analysis in absence of L-glutathione. An outline of the steps:
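Agent incubated with 5′-32P-labelled w794 DNA at 23 °C for 2 h; unbound agent removed by EtOH precipitation. Thermolysis at 100 °C for 30 min induced strand cleavage at alkylation sites. Read-out by 8% denaturing PAGE and autoradiography, alongside Sanger G, C, A and T sequencing lanes and untreated control DNA. No glutathione present.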

Data set [14] concerns Neurospora discreta. As to the kind of experiment: Induction of Neurospora discreta w794 [5-32P]-DNA alkylation assessed as thermal-induced strand cleavage at 1 x 10^-3M incubated for 48 hrs at 23 degC followed by thermolysis at 100 degC for 30 mins measured after 12 to 48 hrs by PAGE/autoradiographic analysis in presence of L-glutathione.
Data set [15] concerns Neurospora discreta. As to the kind of experiment: Induction of Neurospora discreta w794 [5-32P]-DNA alkylation assessed as thermal-induced strand cleavage at 1 x 10^-5 M to 1 X 10^-4 M incubated for 48 hrs at 23 degC followed by thermolysis at 100 degC measured after 30 mins by PAGE/autoradiographic analysis.
For the next data set, the system named is Mus musculus. The data set is described as follows: Toxicity in B6D2F1 mouse allografted with mouse L1210 cells assessed as mortality at 100 to 250 ug/kg, ip tid administered on day 1 to 9 measured after 366 days. The data set is classed as organism-based. The conditions noted are these: in vivo, 8784 h. An outline of the steps:
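Syngeneic L1210 cells (1 × 10^6) were given i.p. to B6D2F1 mice on day 0; 10 per group. Compound in 100% DMSO was injected i.p. on days 1, 5 and 9. Animals were monitored daily and weighed twice weekly, with the study extended to 366 days. Deaths from drug toxicity were recorded.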

In data set [16] the test system is L1210. The data set is described as follows: Antitumor activity against mouse L1210 cells allografted in B6D2F1 mouse assessed as mean survival period at 500 ug/kg, ip tid administered on day 1 to 9 measured after 366 days relative to vehicle-treated control. It is filed as functional. In short, it runs like this:
(§2)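 L1210 cells (1 × 10^6) injected i.p. into B6D2F1 mice on day 0; 10 mice per group, randomized to vehicle or treatment. Dosing in 100% DMSO i.p. on days 1, 5 and 9 at 60–2500 μg/kg/inj. Animals were monitored daily and weighed twice weekly, with follow-up extended to 366 days. T/C = total survival days of the treated group ÷ total survival days of the control group × 100.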

Data set [17] relates to L1210. The data set is described as follows: Antitumor activity against mouse L1210 cells allografted in B6D2F1 mouse assessed as mean survival period at 250 ug/kg, ip tid administered on day 1 to 9 measured after 366 days relative to vehicle-treated control. The data set is classed as functional. In short, it runs like this:
as §2

Data set [18] deals with L1210. The data set is described as follows: Antitumor activity against mouse L1210 cells allografted in B6D2F1 mouse assessed as mean survival period at 100 ug/kg, ip tid administered on day 1 to 9 measured after 366 days relative to vehicle-treated control. The data set is classed as functional. In short, it runs like this: as §2
Data set [19] relates to L1210. As to the kind of experiment: Antitumor activity against mouse L1210 cells allografted in B6D2F1 mouse assessed as mean survival period at 60 ug/kg, ip tid administered on day 1 to 9 measured after 366 days relative to vehicle-treated control. It is filed as functional. An outline of the steps: as §2

Activity calls are given as the source filed them. The calls are words filed in the database; no cut-off is given here. Where only a bound is given, the exact number is not on record here.

A word on the IC50: it is the midpoint of a concentration-inhibition curve. Consider `O=C1Nc2cccc3c4c(cc(c23)O1)N(C(=O)c1cc2cc(NC(=O)c3cc5ccccc5[nH]3)ccc2[nH]1)C[C@H]4CCl`, for which the “Ratio IC50” value came out at 1.9 in data set [1] and 1 in the data set with A549 [5]. Also, the IC50 in data set [2] was determined as 170 nM; in data set [3] it was 320 nM; with A549 [4], 90 nM; in the data set on A549 [6], 90 nM.
Take `CC(C)(C)OC(=O)N1C[C@H]2C[C@@]23C1=CC(=O)c1ccccc13`: in the data set on L1210 [7] (l1210), the IC50 worked out at 900 nM.
Turning to `CN1Oc2cc3c(c4cccc(c24)C1=O)[C@@H](CCl)CN3C(=O)c1cc2cc(NC(=O)c3cc4ccccc4[nH]3)ccc2[nH]1`, the IC50 with L1210 [7] (Mus musculus, L1210, 72 h) came to 740 nM.
On the same count and under the same terms, to `CN1Oc2cc3c(c4cccc(c24)C1=O)[C@@H](CCl)CN3C(=O)OC(C)(C)C` belongs above 1000 nM.
As a reminder, the fraction unbound is free concentration divided by total concentration. A word on the half-life: it is the time in which the quantity being followed falls by half. High values mean slow loss, low ones fast loss. For `O=C(Nc1ccc2[nH]c(C(=O)N3C[C@@H](CCl)c4c3cc3c5c(cccc45)C(=O)NO3)cc2c1)c1cc2ccccc2[nH]1`, the outcome with Neurospora discreta [8] was Active. Further, in the data set on Neurospora discreta [9], the result was inactive. The fraction unbound in data set [10] was below 0.05. For the same molecule, the half-life in [11] was above 48 h. The IC50 with L1210 [7] (Mus musculus, L1210, 72 h) was 0.3 nM.
With `COC(=O)c1cc2c([nH]1)C(=O)C=C1N(C(=O)c3cc4cc(OC)c(OC)c(OC)c4[nH]3)CC3CC123` (centres undefined) [DUOCARMYCIN SA], the IC50 in the data set on L1210 [7] (Mus musculus, L1210, 72 h) was determined as 0.1 nM.
As for `CC(C)(C)OC(=O)NOc1cc2c(c3ccccc13)[C@H](CCl)CN2C(=O)c1cc2cc(NC(=O)c3cc4ccccc4[nH]3)ccc2[nH]1`, the result with Neurospora discreta [12] was Active. Besides, the result in the data set on Neurospora discreta [13] was inactive.
As for `COc1c(O)c2c(c3cc(C(=O)N4CCc5c4c(O)c(OC)c4[nH]c(C(=O)N6CC7CC78C6=CC(=O)c6[nH]cc(C)c68)cc54)[nH]c13)CCN2C(N)=O` (centres undefined) [CC-1065], the 50% inhibitory concentration (IC50) in the data set on L1210 [7] (Mus musculus, L1210, 72 h) amounted to 0.02 nM.
Turning to `CNC(=O)c1cccc2c3c(cc(O)c12)N(C(=O)c1cc2cc(NC(=O)c4cc5ccccc5[nH]4)ccc2[nH]1)CC3CCl` (racemic), the result with Neurospora discreta [14] was Active. In addition, in the data set with L1210 [7] (Mus musculus, L1210, 72 h), the IC50 came to 0.073 nM.
As to `O=C(Nc1ccc2[nH]c(C(=O)N3CC(CCl)c4c3cc(O)c3ccccc43)cc2c1)c1cc2ccccc2[nH]1` (centres undefined), the IC50 with L1210 [7] (Mus musculus, L1210, 72 h) is 0.9 nM.
On the same count and under the same terms, to `CC(C)(C)OC(=O)N1C[C@H](CCl)c2c1cc1c3c(cccc23)C(=O)NO1` belongs above 1000 nM.
Still for that read-out and setting: for `O=C(Nc1ccc2[nH]c(C(=O)N3C[C@H](CCl)c4c3cc3c5c(cccc45)C(=O)NO3)cc2c1)c1cc2ccccc2[nH]1` the value was 65 nM.
Turning to `O=C(Nc1ccc2[nH]c(C(=O)N3C[C@@H](CCl)c4c3cc(O)c3ccccc43)cc2c1)c1cc2ccccc2[nH]1` [SECO-CBI-INDOLE], the result with Neurospora discreta [15] was Active. The Activity result with Mus musculus is recorded as “Toxic”. Further, the T/C is 17 with L1210 [16], 21 in the data set with L1210 [17], 36 with L1210 [18] and above 284 in the data set with L1210 [19].
